Only some compounds are listed: those with a hit (about 3.1% of all), similar ones and a draw of the others.
GPR7 antagonist = GPR7 receptor antagonists, primary screen, cell-based, fluorescence, single concentration; GPR7-expressing cells, fluorescence antagonist assay; inhibition, % at 4.4 µM; 290,000 tested, 1.1% active; AID 1861, 2009; in the data active means inhibition above about 16%, passing the limit was not always enough;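 further: cells stimulated with the agonist NPW; 0% = agonist with vehicle and 100% = vehicle without agonist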
CHO parental Ca = ATP-evoked calcium signal inhibitors, parental CHO, primary screen, counter-screen for OX1R antagonist project, cell-based, fluorescence, Fluo-8 calcium dye | parental CHO-K1, ATP-induced calcium, Fluo-8 fluorescence | inhibition, % at 5.6 µM | 330,000 tested, 0.63% active;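 active means inhibition above that plate's mean sample inhibition plus 3 SD, cut at about 26% in these data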;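 further: 0% = ATP-challenged DMSO wells and 100% = DMSO wells without ATP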
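test system = CHO parental line | reagent = ATP stimulus | measured by = intracellular calcium via Fluo-8 no-wash fluorescent dye | control set = ATP and no-ATP DMSO wells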
OX1R antag-1 = antagonists of human orexin 1 receptor (OX1R) | Orexin/Hypocretin receptor type 1 (Homo sapiens), O43613 | AID 485270, 2010 | OX1R-expressing cells, FRET antagonist read-out | 330,000 tested, 1.8% active | inhibition, % at 6.6 µM; in the data active means inhibition mostly above about 38%, no sharp cut-off; inactive means mostly below about 40%;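 further: 0% = agonist challenge alone and 100% = reference antagonist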
Target sequence (O43613 whole entry, looked up): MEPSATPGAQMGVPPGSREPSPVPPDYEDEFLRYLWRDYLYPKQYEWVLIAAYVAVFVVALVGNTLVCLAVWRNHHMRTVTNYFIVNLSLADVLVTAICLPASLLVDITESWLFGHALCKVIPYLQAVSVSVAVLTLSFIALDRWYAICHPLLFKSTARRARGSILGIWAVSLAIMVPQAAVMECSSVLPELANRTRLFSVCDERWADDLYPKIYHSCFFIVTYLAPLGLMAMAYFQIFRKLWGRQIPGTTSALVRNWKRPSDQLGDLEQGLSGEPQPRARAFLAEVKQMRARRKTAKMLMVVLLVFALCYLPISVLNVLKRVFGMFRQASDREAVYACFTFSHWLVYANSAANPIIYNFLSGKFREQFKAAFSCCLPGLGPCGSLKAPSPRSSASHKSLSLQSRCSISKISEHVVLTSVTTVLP
GalR3 antag = GalR3 antagonists in HEK293 cells, primary screen, cell-based, fluorescence readout; Galanin receptor type 3 (Homo sapiens), O60755; HEK293 GalR3-CNG cAMP membrane potential fluorescence; galR3 body fused to GalR1 C-terminus; inhibition, % at 3 µM; 360,000 tested, 0.44% active;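 active means inhibition above the screen-wide average plus 3 SD, cut at about 13% in these data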;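 further: forskolin and galanin both at EC90 stimulate the cells; cAMP rise reported by CNG channel membrane potential dye signal; 0% = forskolin plus galanin with DMSO and 100% = forskolin alone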
Target sequence (O60755 1-299 limits assumed): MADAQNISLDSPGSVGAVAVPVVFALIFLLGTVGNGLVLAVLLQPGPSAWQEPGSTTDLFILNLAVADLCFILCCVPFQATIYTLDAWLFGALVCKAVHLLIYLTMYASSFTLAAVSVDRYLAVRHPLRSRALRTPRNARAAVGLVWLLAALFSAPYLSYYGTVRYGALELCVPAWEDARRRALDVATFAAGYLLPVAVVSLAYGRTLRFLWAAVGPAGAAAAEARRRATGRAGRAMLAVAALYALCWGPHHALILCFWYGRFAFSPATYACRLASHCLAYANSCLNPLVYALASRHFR
OX1R antag-2 = OX1R (HCRTR1) antagonists, primary screen, fluorescence, CHO/OX1R cells, Fluo-8 calcium, orexin A; AID 434989, 2010; inhibition, % at 5 µM; 330,000 tested, 0.43% active; Orexin/Hypocretin receptor type 1 (Homo sapiens), O43613; Fluo-8 calcium fluorescence;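 active means inhibition above its plate's threshold, mean inhibition of all tested compounds on the plate plus 3 SD, cut at about 37% in these data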;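 further: 0% = orexin A challenge wells and 100% = SB-334867-A antagonist wells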
GPR7 antag cf = GPR7 receptor antagonists, confirmation, cell-based, fluorescence, single concentration; GPR7-expressing cells, calcium fluorescence antagonist mode; 2,400 tested, 52% active; shares compounds with GPR7 antagonist; inhibition, % at 4.4 µM; in the data active means inhibition above about 24%;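 further: stimulated with the GPR7 agonist NPW; 0% = agonist plus vehicle and 100% = vehicle alone without agonist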
MCHR1 antag = MCHR1 antagonists in cells, counter-screen for GPR7 antagonist project, cell-based, fluorescence, human. shares compounds with GPR7 antagonist. MCHR1-expressing cells, fluorescence antagonist assay. inhibition, % at 4.4 µM. 2,400 tested, 62% active; in the data active means inhibition above about 22%;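 further: 0% = vehicle with agonist and 100% = vehicle without agonist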
OX1R Fluo8 conf = OX1R (HCRTR1) antagonists, confirmation, fluorescence, CHO/OX1R cells, Fluo-8 calcium, orexin A. shares compounds with OX1R antag-2. orexin A calcium Fluo-8 fluorescence. inhibition, % at 5 µM. 1,100 tested, 38% active; in the data active means inhibition above about 29%;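 further: 0% = agonist challenge alone and 100% = reference antagonist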
CHO Ca triplic = ATP-evoked calcium inhibition in parental CHO, counter-screen for OX1R antagonist project, cell-based, fluorescence, CHO-K1, triplicate. AID 492965, 2010. ATP-induced calcium, Fluo-8 fluorescence. shares compounds with OX1R antag-2. inhibition, % at 5.6 µM. 1,100 tested, 9.3% active;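 active means inhibition above a per-plate limit, the mean inhibition of that plate's test compounds plus 3 SD, cut at about 25% in these data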;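 further: 0% = ATP challenge with DMSO and 100% = DMSO without ATP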
OX1R HTRF confirm = OX1R (HCRTR1) antagonists, confirmation, cell-based, HTRF | shares compounds with OX1R antag-1 | OX1R-expressing cells, HTRF antagonist assay | inhibition, % at 6.6 µM | 1,800 tested, 49% active; in the data active means inhibition above about 55%;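 further: CHO cells expressing OX1R stimulated with orexin A at about EC80; 0% = agonist challenge alone and 100% = reference antagonist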
CHO-K1 HTRF cnt = signal inhibition in parental CHO-K1 cells, counter-screen for OX1R antagonist project, cell-based, HTRF; 1,800 tested, 48% active; shares compounds with OX1R antag-1; inhibition, % at 6.6 µM; HTRF counterscreen; in the data active means inhibition above about 17%;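 further: 0% = agonist challenge with vehicle and 100% = vehicle alone without agonist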
* = called active by the depositor; . = not tested or not shown; + = active, no number; ! = not confirmed by another sample.

SMILES	GPR7 antagonist	CHO parental Ca	OX1R antag-1	GalR3 antag	OX1R antag-2	OX1R Fluo8 conf	CHO Ca triplic	OX1R HTRF confirm	CHO-K1 HTRF cnt	others
Cc1ccc(S(=O)(=O)NC(Cc2cnc[nH]2)C(=O)O)cc1 (centres undefined)	-11	-6	4	-6	-9	.	.	.	.
CC(=O)Nc1ccccc1C(=O)OCC(=O)c1ccc2ccccc2c1	16	17	27	0	44*	32*	7	.	.
CN1CCN(c2cccc3c2C(=O)c2ccccc2C3=O)CC1	-10	.	.	-6	.	.	.	.	.
CCOc1cc(CNCCc2c[nH]c3ccccc23)cc(Cl)c1OC	1	-17	105*	-10	-37	.	.	17	3
COc1cccc(OP(=O)(Nc2ccccc2)Oc2cccc(OC)c2)c1	-9	-4	60*	.	45*	29*	0	47	0
O=C1C(=O)c2cccc3cccc1c23	2	-7	101*	4	-2	.	.	31	42*
COC(=O)C1=C(c2ccccc2OCc2ccccc2)C[C@@H]2CC[C@H]1N2C(=O)NCCOc1ccccc1Cl	.	-11	53*	-8	62*	33*	-10	70*	-2
COc1ccc(C(c2nnnn2-c2ccc3c(c2)OCCO3)N2CCC3(CC2)C(=O)NCN3c2ccccc2)cc1 (centres undefined)	.	.	.	-5	.	.	.	.	.
O=C1CCC2(O)C3Cc4ccc(O)c5c4C2(CCN3Cc2ccoc2)C1O5 (centres undefined)	.	.	.	-5	.	.	.	.	.
O=P(Nc1ccccc1)(Oc1ccccc1)Oc1ccccc1	-5	-8	27	-5	-7	.	.	.	.
O=C(Nc1ccccc1)N1Cc2ccccc2-n2nncc2C1	.	.	.	-2	.	.	.	.	.
O=C(O)C(Cc1cnc[nH]1)NS(=O)(=O)c1ccc(Cl)cc1 (centres undefined)	-6	0	-1	-4	35	2	3	.	.
O=c1[nH]c2ccccc2n1C1CCN(C(c2nnnn2C2CCCCC2)C2CC2)CC1 (centres undefined)	.	.	.	-4	.	.	.	.	.
Oc1ccc(C2NCc3ccccc3-n3cccc32)cc1Cl (centres undefined)	3	3	23	-7	0	0	-10	.	.
CC[C@@H](CO)NC(=O)[C@@H]1C=C2c3cccc4c3c(cn4C)C[C@H]2N(C)C1	-6	0	84*!	-4	1	.	.	20	19*
Cc1ccccc1C(=O)NCCN1CCC2(CC1)C(=O)NCN2c1ccccc1	.	.	.	-5	.	.	.	.	.
CC1(C)CSC(=NCc2ccccc2)N1	87*	20	8	-7	29	63*	35*	.	.	GPR7 antag cf=96*;MCHR1 antag=102*
Cc1nc2cc(C(F)(F)F)ccc2n1C1CCN(Cc2nnnn2Cc2ccc3c(c2)OCO3)CC1	9	28	2	-7	1	.	.	.	.
COC(=O)C1=C(c2ccc(F)cc2OCc2ccccc2)C[C@@H]2CC[C@H]1N2C(=O)NCc1ccc(C)cc1	.	-3	22	-8	56*	-3	-15	.	.
COC1CC2C=C(C)C=CC=CC(=O)NC(c3ccccc3)CC=CCCC(O)CC(=O)C2=C1O (centres undefined)	.	.	.	-4	.	.	.	.	.
O=C(NC1CN2CCC1CC2)c1cc(Cl)c([N+](=O)[O-])c2nc[nH]c12 (centres undefined)	-6	-13	130*	2	1	.	.	49	83*
N#CC(C#N)=NNc1ccc(S(N)(=O)=O)cc1	-5	-4	84*	-1	-4	.	.	19	-1
CNCC(O)c1cc(OCc2ccccc2)c(OCc2ccccc2)cc1F (centres undefined)	.	7	3	-8	4	.	.	.	.
C=CCCC1(CC)C(=O)NC(=S)NC1=O	.	.	.	-6	.	.	.	.	.
C[n+]1c(-c2ccccc2)cc(CCCCc2cc(-c3ccccc3)[n+](C)c(-c3ccccc3)c2)cc1-c1ccccc1	9	-20	32	-4	-26	.	.	.	.
SMILES	GPR7 antagonist	CHO parental Ca	OX1R antag-1	GalR3 antag	OX1R antag-2	OX1R Fluo8 conf	CHO Ca triplic	OX1R HTRF confirm	CHO-K1 HTRF cnt	others
Cn1cc(/C=C2\C(=O)NC(=O)N(c3ccccc3)C2=O)c2ccccc21	-7	0	9	-8	54*	-5	-5	.	.
CCn1nc(-c2ccccc2)nc2c(=O)n(C)c(=O)nc1-2	-11	-7	+	.	-14	.	.	102*	95*
CCCCCCCCn1sccc1=O	.	8	10	-5	37*	36*	21	.	.
CCCCCCn1c(=O)c(C(=O)Nc2ncccc2C)c(O)c2ccccc21	-7	20	13	-12	30	0	6	.	.
CCOC(=O)c1cc2ccccc2n1C1CCN(Cc2ccccc2)CC1	.	.	.	-6	.	.	.	.	.
Cc1nc2c(=O)n(C)c(=O)nc-2n(C)n1	-15	-8	+	-5	2	.	.	84*	100*
COC(=O)C1=C(c2cccc(OCc3ccccc3)c2)C[C@@H]2CC[C@H]1N2C(=O)NCc1ccccc1	.	-34	7	-3	-22	.	.	.	.
COC(=O)C1=C(c2cccc(OCc3ccccc3)c2)C[C@@H]2CC[C@H]1N2C(=O)NCc1ccccc1OC	.	-7	10	-2	52*	-7	-5	.	.
CO[C@H]1C=CCCC=CC(=O)O[C@H]([C@H](C)C(=O)CCCC2CC(=O)NC(=O)C2)C(C)=C[C@@H](C)[C@@H]1O	.	.	.	-7	.	.	.	.	.
CC(C)(C)n1nnnc1C(c1ccccc1)N1CCC2(CC1)C(=O)NCN2c1ccccc1 (centres undefined)	.	.	.	-4	.	.	.	.	.
Cc1ccc(OC(=O)N(C)C[C@H]2OCc3cnnn3CCCC(=O)N([C@H](C)CO)C[C@@H]2C)cc1	.	.	.	-5	.	.	.	.	.

Assay outcomes: PubChem, The Scripps Research Institute Molecular Screening Center
